# How the values were obtained:
# primary mouse neurons = test: Intracellular metabolite extraction from treated neurons; format: in vitro ADME; conditions: DIV14 cortical neurons, extracted intracellular metabolites, 1 pg limit of detection
# sarkosyl-insoluble Tau [1] = test: Sarkosyl fractionation of primary neurons, Tau immunoblot; format: cell-based, mouse; conditions: 12 hours; for Tau aggregation (sarkosyl-insoluble Tau) in primary neurons: Epoxomicin, MG132, iBEp 1 μM, Leupeptin 20 μM every two hours; for sarkosyl-insoluble Tau in primary WT mouse neurons: iBEp 1 μM, IgG-Epox […]
# [2] = test system: Tau phosphorylation at S202/T205; test: Immunocytochemistry for phosphorylated Tau in primary neurons; format: cell-based, mouse; conditions: primary hTau-KI hippocampal neurons, 12 hours
# [3] = test system: Tau phosphorylation at S202/T205; test: Immunohistochemistry; format: in vivo, mouse; conditions: stereotactic injection, 72 hours, versus contralateral control
# [4] = test system: ubiquitin-proteasome reporter GFPu in primary hippocampal neurons; test: GFPu degradation assay; format: cell-based, mouse; conditions: DIV14 primary neurons, 1 μM, 12-hour incubation
# Summary of the method: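 Primary hippocampal neurons on coverslips co-transfected at DIV7 or DIV8 with Ub-G76V-GFP (0.5 μg/coverslip) and mCherry (0.1 μg/coverslip) using lipofectamine 2000, 4 h at 37 °C. At DIV14, 1 μM test compound for 12 h, then fixed and processed for immunocytochemistry. GFP+ cells counted per 100 cells; n=6 regions imaged per replicate, N=3 biological replicates.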
# [5] = test system: intracellular ubiquitin conjugates and p62; test: Immunoblots of ubiquitin conjugates and p62 in primary neurons; format: cell-based, mouse; conditions: primary WT neurons, immunoblot
# [6] = biological target: catalytic proteasome subunits (Mus musculus, UniProt O55234+P70195+Q60692); format: binding; conditions: for targets bound (streptavidin enrichment / biotin pull-down, LC/MS): primary mouse neurons and mouse brain, Table S1
# sarkosyl-insoluble Tau [7] = test: Sarkosyl fractionation of hippocampi after stereotactic injection; format: in vivo, mouse
# [8] = test system: Tau paired helical filaments; test: Electron microscopy of sarkosyl-insoluble fractions of injected hippocampi; format: in vivo, mouse; conditions: hTau-KI mice, 72 hours after injection
# Tau phosphorylation = test: Quantitative phosphoproteomics of treated primary neurons; format: cell-based; conditions: primary mouse neurons; sites correspond to human S202, T205, T217, S404
# [9] = test system: β-sheet containing aggregates; test: Thioflavin S staining after stereotactic hippocampal injection; format: in vivo, mouse; conditions: hTau-KI mice, 72 hours, relative to contralateral controls
# [10] = In vivo hippocampal injection dose-ranging; design: species or system mouse
# Proteasome subunit β5 = Proteasome subunit β5 (Homo sapiens, UniProt P28074); test: Proteasome subunit β5 activity assay; format: biochemical
# [11] = test system: surface Lrp1, GluR1 and neuroproteasomes; test: Surface biotinylation of primary neurons treated with RAP; format: cell-based; conditions: primary mouse neurons
# Summary of the method: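 Neurons were washed in cold PBSCM pH 8.0 and labelled with 0.5 mg/mL Sulfo-NHS-LC-Biotin in PBSCM, 4°C for 10 min. Labelling quenched with 50 mM glycine, two 10-min incubations at 4°C.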
# [12] = test system: neuroproteasome activity and sarkosyl-insoluble Tau; format: cell-based, mouse; conditions: primary WT neurons treated with RAP and a dose curve of iBEp
molecule,measurement,setting,value
"CC[C@H](C)[C@H](NC(=O)[C@H]([C@@H](C)CC)N(C)C(C)=O)C(=O)N[C@H](C(=O)N[C@@H](CC(C)C)C(=O)[C@@]1(C)CO1)[C@@H](C)O [Epoxomicin, reference compound]",permeability into primary mouse neurons by LC/MS-based metabolite profiling,primary mouse neurons,peak in Epox treated cells corresponds to Epoxomicin
same,Tau aggregation (sarkosyl-insoluble Tau) in primary neurons,sarkosyl-insoluble Tau [1],does not
same,Tau phosphorylation at S202/T205 in primary neurons,[2],No Tau S202/T205 phosphorylation was detectable
same,Tau phosphorylation at S202/T205 (AT8) in hippocampi of hTau-KI mice,[3],No Tau S202/T205 phosphorylation was detectable
Biotin-PEG24-Epoxomicin [iBEp],accumulation of the ubiquitin-proteasome reporter GFPu,[4],did not cause accumulation
same,increase of total intracellular ubiquitin conjugates or p62 levels,[5],lack of both markers
same,"targets bound (streptavidin enrichment / biotin pull-down, LC/MS)",[6],selectively targets catalytic proteasome subunits
same,bands differentially labeled versus DMSO (streptavidin blot),[6]; primary neurons treated 12 hours,only three bands differentially labeled
same,Tau aggregation (sarkosyl-insoluble Tau) in primary neurons,sarkosyl-insoluble Tau [1],induces Tau aggregation
same,sarkosyl-insoluble Tau in primary WT mouse neurons,sarkosyl-insoluble Tau [1]; immunoblot,significant increase
same,sarkosyl-insoluble Tau in hippocampi from hTau-KI mice,"sarkosyl-insoluble Tau [7]; 2 μL of 6.4 μM into CA1, 72 hours, contralateral IIT-PEG24-Biotin, N=6",significant increase
same,sarkosyl-insoluble Tau signal in hippocampi from Tau-KO mice,"sarkosyl-insoluble Tau [7]; stereotactic injection, contralateral DMSO, N=3",no detectable signal
same,filaments in sarkosyl-insoluble fractions by negative stain EM,[8],Twisted filaments which resembled paired helical filaments (PHFs) were readily apparent
same,"Tau phosphorylation sites with time-dependent increase, of identified sites",Tau phosphorylation,4 of 26
same,Tau phosphorylation at S202/T205 in primary neurons,[2],significantly elevated
same,Tau phosphorylation at S202/T205 (AT8) in hippocampi of hTau-KI mice,[3],significantly elevated
same,ThioS staining in CA1 region of hippocampi,[9],strong increase
same,adverse physiological effects at selected concentration,[10]; 6.4 μM,without causing observable adverse physiological effects
same,inhibition of membrane-fraction proteasomes in vivo,[10]; 6.4 μM,detectable inhibition of membrane-fraction proteasomes
same,concentration inducing seizure activity,"[10]; 2 μL, mice",exceeding 12 μM
Biotin-PEG24-IleIleThr,sarkosyl-insoluble Tau in primary WT mouse neurons,sarkosyl-insoluble Tau [1]; immunoblot,No such signal
Sulfo-MG132 [SulfoMG],activity as proteasome inhibitor,"Proteasome subunit β5; dose curve, Suc-LLVY-AMC (Extended Data Fig. 3g)",active
same,potency relative to MG132,"Proteasome subunit β5; proteasome, calpain and cathepsin L activity assays (Extended Data Fig. 3g,h)",less potent than MG132
same,"targets bound (streptavidin enrichment / biotin pull-down, LC/MS)",[6],the catalytic proteasome subunits as well as some off-targets of MG132
same,sarkosyl-insoluble hTau in primary hTau-KI neurons,"sarkosyl-insoluble Tau [1]; 1 μM, immunoblot",induces similar partitioning of hTau into the sarkosyl-insoluble fraction as iBEp
same,Tau aggregation (sarkosyl-insoluble Tau) in primary neurons,sarkosyl-insoluble Tau [1],induces Tau aggregation
"RAP: pan-ApoE receptor antagonist, Receptor-associated protein (protein, UniProt P30533 35-357, looked up) Alpha-2-macroglobulin …: YSREKNQPKPSPKRESGEEFRMEKLNQLWEKAQRLHLPPVRLAELHADLKIQERDELAWKKLKLDGLDEDGEKEARLIRNLNVILAKYGLDGKKDARQVTSNSLSGTQEDGLDDPRLEKLWHKAKTSGKFSGEELDKLWREFLHHKEKVHEYNVLLETLSRTEEIHENVISPSDLSDIKGSVLHSRHTELKEKLRSINQGLDRLRRVSHQGYSTEAEFEEPRVIDLWDLAQSANLTDKELEAFREELKHFEAKIEKHNHYQKQLEIAHEKLRHAESVGDGERVSRSREKHALLEGRTKELGYTVKKHLQDLSGRISRARHNEL",surface GluR1,[11],without modifying
same,surface abundance of neuroproteasomes,[11],reduced
same,surface localization of Lrp1,[11],rapidly decreased
same,susceptibility of neurons to Tau aggregation,[12],renders neurons more susceptible to Tau aggregation

# From PMC13334530 (Nature neuroscience, 2026)
